From article PMC3325328 (Journal of Medicinal Chemistry, 2012)

What was measured:
murine TLR2 = murine TLR2 (Mus musculus, UniProt Q9QUN7); experiment: murine TLR2-specific NF-κB reporter gene assay; type: cell-based; details: for mTLR2-agonistic activity (in words): murine TLR2 reporter gene assay
Outline: (§1)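 HEK-Blue reporter cells with NF-κB-driven secreted alkaline phosphatase (sAP) were plated at ~10⁵ cells/mL and grown to confluency. They were then stimulated for 12 h with serially diluted test compound. Extracellular sAP in the supernatant was read spectrophotometrically at 620 nm using an alkaline phosphatase-specific chromogen in the detection medium. Samples were run in quadruplicate, with means and standard deviations shown.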

human TLR2 [1] = molecular target: T1, human TLR2 (Homo sapiens, UniProt O60603); experiment: human TLR2-specific NF-κB reporter gene assay; type: cell-based; details: for absolute magnitude of TLR2-induced NF-κB activation (in words): Fig. 1
T1 sequence (O60603 21-784): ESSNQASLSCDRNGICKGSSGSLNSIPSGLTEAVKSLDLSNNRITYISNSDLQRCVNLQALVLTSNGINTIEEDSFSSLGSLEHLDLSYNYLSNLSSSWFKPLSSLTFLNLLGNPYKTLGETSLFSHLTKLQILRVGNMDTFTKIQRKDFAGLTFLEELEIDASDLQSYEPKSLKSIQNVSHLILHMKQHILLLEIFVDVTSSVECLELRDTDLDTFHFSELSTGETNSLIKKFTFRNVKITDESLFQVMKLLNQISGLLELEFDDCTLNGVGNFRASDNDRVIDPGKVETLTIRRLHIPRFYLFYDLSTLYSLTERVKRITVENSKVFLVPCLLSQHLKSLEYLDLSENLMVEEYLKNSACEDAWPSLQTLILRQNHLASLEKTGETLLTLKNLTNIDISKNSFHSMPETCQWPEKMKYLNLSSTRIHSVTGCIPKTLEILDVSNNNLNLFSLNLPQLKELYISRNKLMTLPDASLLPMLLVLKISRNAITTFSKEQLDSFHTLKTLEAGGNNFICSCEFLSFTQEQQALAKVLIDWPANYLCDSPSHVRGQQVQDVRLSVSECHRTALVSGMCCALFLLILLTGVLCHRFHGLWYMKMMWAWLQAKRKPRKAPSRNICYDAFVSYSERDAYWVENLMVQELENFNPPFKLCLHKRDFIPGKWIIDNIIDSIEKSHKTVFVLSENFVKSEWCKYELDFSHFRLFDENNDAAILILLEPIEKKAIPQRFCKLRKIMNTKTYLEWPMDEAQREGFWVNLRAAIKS
Outline: as §1

human TLR2 [2] = molecular target: T1, human TLR2; details: cited from earlier work

Chain of murine TLR2 (Q9QUN7 25-784): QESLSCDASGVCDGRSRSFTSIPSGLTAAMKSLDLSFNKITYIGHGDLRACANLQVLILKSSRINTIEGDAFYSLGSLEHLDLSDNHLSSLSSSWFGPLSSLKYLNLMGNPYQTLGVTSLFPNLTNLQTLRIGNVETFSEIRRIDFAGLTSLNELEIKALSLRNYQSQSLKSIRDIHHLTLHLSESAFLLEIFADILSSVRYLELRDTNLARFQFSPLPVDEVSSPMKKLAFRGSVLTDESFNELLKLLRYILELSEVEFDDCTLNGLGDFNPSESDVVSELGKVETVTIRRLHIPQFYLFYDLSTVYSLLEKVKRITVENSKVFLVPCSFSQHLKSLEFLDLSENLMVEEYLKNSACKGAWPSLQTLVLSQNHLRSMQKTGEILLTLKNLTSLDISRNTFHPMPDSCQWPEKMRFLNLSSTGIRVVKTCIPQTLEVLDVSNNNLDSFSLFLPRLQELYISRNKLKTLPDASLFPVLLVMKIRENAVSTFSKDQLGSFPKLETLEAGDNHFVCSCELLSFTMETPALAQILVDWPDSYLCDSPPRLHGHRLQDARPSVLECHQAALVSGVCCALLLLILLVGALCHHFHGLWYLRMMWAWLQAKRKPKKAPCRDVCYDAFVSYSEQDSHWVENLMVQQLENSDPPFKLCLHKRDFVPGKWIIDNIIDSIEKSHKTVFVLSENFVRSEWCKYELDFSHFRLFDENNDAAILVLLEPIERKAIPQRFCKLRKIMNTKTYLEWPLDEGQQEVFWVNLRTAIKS

| SMILES | hTLR2-agonistic activity (in words) (human TLR2 [1]) | other results |
| --- | --- | --- |
| CCCCCCCCCCCCCCCC(=O)OCCSC[C@H](N)C(=O)N[C@@H](CO)C(=O)OC [Compound 6d] | – | specificity for human versus murine TLR2 (in words) (murine TLR2; human and murine TLR2 reporter gene assays): exquisite specificity in activating human TLR2 (hTLR2), but not murine TLR2 (mTLR2); mTLR2-agonistic activity (in words) (murine TLR2): entirely inactive |
| CCCCCCCCCCCCCCCCCC(=O)OCCSC[C@H](N)C(=O)N[C@@H](CO)C(=O)OC [Compound 6e, 2-(((R)-2-amino-3-(((S)-3-hydroxy-1-methoxy-1-oxopropan-2-yl)amino)-3-oxopropyl)thio)ethyl stearate] | – | mTLR2-agonistic activity (in words) (murine TLR2): entirely inactive |
| COC(=O)[C@H](CO)NC(=O)[C@@H](N)CSCCOC(=O)c1ccc(-c2ccccc2)cc1 [Compound 6f, 2-(((R)-2-amino-3-(((S)-3-hydroxy-1-methoxy-1-oxopropan-2-yl)amino)-3-oxopropyl)thio)ethyl [1,1'-biphenyl]-4-carboxylate] | complete absence of activity | – |
| COC(=O)[C@H](CO)NC(=O)[C@@H](N)CSCCOC(=O)c1cccc(-c2ccccc2)c1 [Compound 6g, 2-(((R)-2-amino-3-(((S)-3-hydroxy-1-methoxy-1-oxopropan-2-yl)amino)-3-oxopropyl)thio)ethyl [1,1'-biphenyl]-3-carboxylate] | complete absence of activity | – |
| CCCCCCCCCCCCCCN(CCCCCCCCCCCCCC)CC(=O)OCCSC[C@H](N)C(=O)N[C@@H](CO)C(=O)OC [Compound 10a, (S)-methyl 2-((R)-2-amino-3-((2-(2-(ditetradecylamino)acetoxy)ethyl)thio)propanamido)-3-hydroxypropanoate] | completely inactive | – |
| CCCCCCCCCCCCCCNCC(=O)OCCSC[C@H](N)C(=O)N[C@@H](CO)C(=O)OC [Compound 10b, (S)-methyl 2-((R)-2-amino-3-((2-(2-(tetradecylamino)acetoxy)ethyl)thio)propanamido)-3-hydroxypropanoate] | completely inactive | – |
| CCCCCCCCCCCCCCCC(=O)OCCSC[C@H](NC(C)=O)C(=O)N[C@@H](CO)C(=O)OC [Compound 11d, 2-(((R)-2-acetamido-3-(((S)-3-hydroxy-1-methoxy-1-oxopropan-2-yl)amino)-3-oxopropyl)thio)ethyl palmitate] | – | absolute magnitude of TLR2-induced NF-κB activation (in words) (human TLR2 [1]): far greater |
| CCCCCCCCCCCCCCCC(=O)N[C@@H](CSCCOC(=O)CCCCCCCCCCCCCCC)C(=O)N[C@@H](CO)C(=O)OC [Compound 11g, 2-(((R)-3-(((S)-3-hydroxy-1-methoxy-1-oxopropan-2-yl)amino)-3-oxo-2-palmitamidopropyl)thio)ethyl palmitate] | complete loss of activity | – |
| CCCCCCCCCCCCCCCC(=O)OCCSC[C@H](NC(=O)C(F)(F)F)C(=O)N[C@@H](CO)C(=O)OC [Compound 11h, 2-(((R)-3-(((S)-3-hydroxy-1-methoxy-1-oxopropan-2-yl)amino)-3-oxo-2-(2,2,2-trifluoroacetamido)propyl)thio)ethyl palmitate] | – | absolute magnitude of TLR2-induced NF-κB activation (in words) (human TLR2 [1]): low magnitude of NF-κB activation |
| CCCCCCCCCCCCCCCC(=O)OCCSC[C@H](N)C(=O)N[C@@H](COC(C)=O)C(=O)OC [Compound 14a, 2-(((R)-3-(((S)-3-acetoxy-1-methoxy-1-oxopropan-2-yl)amino)-2-amino-3-oxopropyl)thio)ethyl palmitate] | virtually indistinguishable from that of 6d | – |
| CCCCCCCCCCCCCCCC(=O)OCCCSC[C@H](N)C(=O)N[C@@H](CO)C(=O)OC [Compound 15, 3-((R)-2-amino-3-((S)-3-hydroxy-1-methoxy-1-oxopropan-2-ylamino)-3-oxopropylthio)propyl palmitate] | – | TLR2-agonistic activity (in words), previously identified (human TLR2 [2]): inactive |
| CCCCCCCCCCCCCCCC(=O)OCCCSC[C@H](NC(C)=O)C(=O)N[C@@H](CO)C(=O)OC [Compound 16, 3-(((R)-2-acetamido-3-(((S)-3-hydroxy-1-methoxy-1-oxopropan-2-yl)amino)-3-oxopropyl)thio)propyl palmitate] | active, albeit much weaker in potency than 11d | – |
